How the values were obtained:
[1] = melting temperature; fluorescence melt of hairpins on a sequencing array, two-state fit, raised by 9.35 °C to match UV melts; details: sodium 0.088 M
Method in brief: (§1)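 To match UV melts, fitted temperatures were raised by 9.35 °C. These fits were bootstrapped two-state models that gave melting temperature and folding enthalpy, combined by inverse variance over four replicates. The input was normalised Cy3 fluorescence of library hairpins with annealed Cy3 and quencher oligos on a sequenced MiSeq flow cell, imaged in 50 mM Na-HEPES pH 8.0, 25 mM NaCl in 2.5 °C steps up to 60 °C.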

[2] = folding enthalpy; higher = less favourable; fluorescence melt of hairpins on a sequencing array, two-state fit; details: sodium 0.088 M
Method in brief: as §1

Sequence | Tm [1] | folding enthalpy [2]
GGGCTCGAAAGAGATCCC ((((((....)))..))) | 47.8 °C | -18.9 kcal/mol
GCCTGTTCGAAAGAAGGC (((..(((....)))))) | 38.8 °C | -25.6 kcal/mol
GATCATGTATATGATC ((((((....)))))) | 55.3 °C | -41.7 kcal/mol
GATCCGATCTCGGATC ((((((....)))))) | 62.2 °C | -40.9 kcal/mol
GACTGTGGAAACGCAGTC (((((.(....).))))) | 51.9 °C | -31.7 kcal/mol
GTGGGCGAAAGCCGACAC ((((((....)))..))) | 53.8 °C | -13.6 kcal/mol
GCTTATCGAAAGATTAGC (((.(((....))).))) | 44.8 °C | -35.9 kcal/mol
GATCCGCTCTCGGATC ((((((....)))))) | 60 °C | -33.8 kcal/mol
GGAATACGAAAGTATCC (((.(((....)))))) | 42.8 °C | -17.9 kcal/mol
GTTGACGAAAGTCGAAAC ((((((....)))..))) | 30.9 °C | -12 kcal/mol
GGTGTGCGAAAGCAGACC (((.(((....))).))) | 64.4 °C | -33.9 kcal/mol
GTCTTGAAAAAGAC (((((....))))) | 44.1 °C | -21.7 kcal/mol
CGACAGCGGAAACGCTCG (((..(((....)))))) | 40.3 °C | -12.9 kcal/mol
GATCTCTCAAGAGATC ((((((....)))))) | 53.7 °C | -40.8 kcal/mol
GACACAGAAATGTGTC ((((((....)))))) | 56.5 °C | -28.5 kcal/mol
GACTCCGAAAGGAGGTC ((((((....))).))) | 56.2 °C | -13.5 kcal/mol
GATCCTTTTAAGGATC ((((((....)))))) | 57.9 °C | -36.6 kcal/mol
GTCATCGAAAGATTGAC ((((((....))).))) | 40.7 °C | -26.9 kcal/mol
GTCGGTCGAAAGACTGAC (((.(((....))).))) | 61.2 °C | -38.1 kcal/mol
GTACAGCGAAAGCTTTAC (((.(((....))).))) | 39.6 °C | -24.7 kcal/mol
GGTCACGCGAAAGCGACC (((..(((....)))))) | 47.4 °C | -14.2 kcal/mol
GCCGTTTCGAAAGAAGGC (((..(((....)))))) | 44.3 °C | -22.4 kcal/mol
GTTGACGGAAACGTTGAC ((..(((....)))..)) | 37.5 °C | -25.4 kcal/mol

Sequence | Tm [1] | folding enthalpy [2]
GATCTCCTGTGAGATC ((((((....)))))) | 52.5 °C | -45.7 kcal/mol
GATGGGGGAAACCTCATC ((((.((....)).)))) | 46.3 °C | -28.4 kcal/mol
CGTATCGGAAACGAACG (((.(((....)))))) | 36.2 °C | -24.5 kcal/mol
GTGAACGAAAGTTAACAC ((((((....)))..))) | 35.5 °C | -19.5 kcal/mol
CGAGCGGAAACGCACTCG ((((((....)))..))) | 37.6 °C | -15.8 kcal/mol
GCGTCGGGAAACCGACAC (.(((((....))))).) | 48.1 °C | -11.2 kcal/mol
GGACGCGAAAGCGTATCC ((((((....)))..))) | 37.4 °C | -9.56 kcal/mol
GCCGGAGGAAACTCCAGC ((.((((....)))).)) | 40.9 °C | -23.8 kcal/mol
GTGCTACGAAAGTACCAC (((.(((....))).))) | 37.8 °C | -26 kcal/mol
GATCCGCTTCCGGATC ((((((....)))))) | 57.6 °C | -38.2 kcal/mol
GATCAGAGTTCTGATC ((((((....)))))) | 50.5 °C | -36.6 kcal/mol
GAAGGCGAAAGCCACTTC ((((((....)))..))) | 40.6 °C | -13.1 kcal/mol
GGCGTTCCGAAAGGAGCC (((..(((....)))))) | 51.7 °C | -20.5 kcal/mol
GCGCTGTCGAAAGACCGC (((..(((....)))))) | 52.3 °C | -22.8 kcal/mol
GCTGGAGCGAAAGCTAGC (((..(((....)))))) | 49.9 °C | -16.6 kcal/mol
GCTAAGGAAACTTAGC ((((((....)))))) | 52 °C | -24.6 kcal/mol
GAAGCAGAAATGCTTC ((((((....)))))) | 54.5 °C | -35.3 kcal/mol
GATCCGAGGCCGGATC ((((((....)))))) | 56.4 °C | -45.5 kcal/mol
GCTACGGGAAACCGTAGC (((((((....))))))) | 68.8 °C | -38.1 kcal/mol
GAATCAGAAATGATTC ((((((....)))))) | 45.6 °C | -32.9 kcal/mol
GCATGGCGAAAGCCTTGC (((.(((....))).))) | 60.8 °C | -35.4 kcal/mol
GTCGACGAAAGTCTGGAC ((((((....)))..))) | 39.8 °C | -16.1 kcal/mol
GATCTTACGAAAGATC ((((((....)))))) | 39.4 °C | -26.4 kcal/mol
